Compound activity from PubChem BioAssay.
Compounds with a hit are over-represented: about 2.2% of the library has one in this group of screens.
b-catenin transl = modulators of beta-catenin nuclear translocation, primary screen, imaging, HeLa cells, immunofluorescence, high-content; AID 1665, 2009; nuclear translocation activity, % at 5 µM; 190,000 compounds, 0.3% hits;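 active = nuclear translocation activity above 50% at 5 µM, with a well cell count of 50 or more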;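 note: per-cell ratio of nuclear to cytoplasmic median beta-catenin stain intensity; plate controls were DMSO negative control for no effect and GSK-3 inhibitor IX positive control for full effect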
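Test system: human HeLa cell line; Doses: 5 µM primary, 0.02–20 µM confirmation; Incubation: 24 h compound exposure, 37°C; Detection: beta-catenin immunofluorescence imaging with DAPI; Read-out: beta-catenin nuclear/cytoplasmic ratio, % activation.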
BaF3 tox = parental Ba/F3 cell viability inhibition, counter-screen for JAK2V617F inhibitor project, murine pro-B, CellTiter-Glo luminescence. CellTiter-Glo ATP luminescence. inhibition, % at 5.6 µM. 220,000 compounds, 1.1% hits;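 active = inhibition above a per-campaign cutoff, the mean inhibition of all tested compounds plus 3 SD, cut at about 27% in these data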;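 note: 0% = DMSO wells and 100% = JAK Inhibitor I control wells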
APP transl inh = inhibitors of APP translation via 5'UTR reporter, primary screen, APP 5'UTR luciferase, SH-SY5Y cells | SH-SY5Y APP 5'UTR-luciferase reporter, luminescence | inhibition, % at 2 µM | 190,000 compounds, 0.82% hits | AID 1285, 2008;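 active = inhibition above a set limit, derived from the sample mean plus 3 SD, cut at about 45% in these data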
Ba/F3 V617F tox = reduced viability of JAK2V617F-dependent Ba/F3 cells, primary screen, JAK2V617F inhibitor project, cell-based, Ba/F3 EpoR-JAK2V617F, luminescence; AID 1446, 2008; 220,000 compounds, 1.1% hits; inhibition, % at 5.6 µM; ATP luminescence;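 active = inhibition above the campaign mean plus 3 SD over all tested compounds, cut at about 24% in these data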;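 note: cytokine-independent growth of Ba/F3 cells driven by EpoR plus mutant JAK2; 0% = DMSO-treated cells and 100% = JAK inhibitor I control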
MT stabilizer = microtubule stabilizers in HeLa cells, primary screen, imaging, high-content imaging. % tubulin-high responders, % at 10 µM. HeLa tubulin immunostaining HCS, 24 h; share of cells brighter than vehicle mean+2SD. 200,000 compounds, 0.83% hits;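 active = plate Z-score above 3 for both tubulin-high and condensed-nucleus cell shares, with cell loss under 80%, at 10 µM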;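 note: anti alpha tubulin signal scored within the nucleus-defined area of each cell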
IEC-6 cytotox = cytotoxicity in IEC-6 intestinal epithelial cells, primary screen, cytotoxicity control for KLF5 inhibitor project, cell-based, luminescence. 290,000 compounds, 0.78% hits. AID 1825, 2009. inhibition, % at 5 µM. IEC-6 cytotoxicity, luminescence viability; in the data active = inhibition above about 22%;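 note: 0% = plate median of test compound wells and 100% = cytotoxic reference compound wells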
* = called active by the depositor; x = not tested or not shown.

SMILES	b-catenin transl	BaF3 tox	APP transl inh	Ba/F3 V617F tox	MT stabilizer	IEC-6 cytotox
O=S1(=O)C=C(Sc2nc3ccccc3s2)c2ccccc21	6	105*	96*	101*	3	72*
CCCCCc1ccc(OCCCC[n+]2ccccc2)c(CCCCC)c1	9	81*	-6	100*	28*	8
CC1(C)OC(=O)C(=NNc2ccc(O)cc2)C(=O)O1	9	53*	9	36*	3	0
Cn1c(=O)c2c(nc(CN3CCC(C(N)=O)CC3)n2CCc2ccccc2)n(C)c1=O	114*	-2	4	-4	2	2
COc1ccc(C(C)=O)cc1CSc1nc2ccccc2c(=O)n1-c1ccccc1	2	3	7	3	9	3
Brc1ccc2c(c1)C(C1=NCCN1)c1ccccc1CS2 (centres undefined)	51*	66*	94*	74*	24	67*
CCOC(=O)c1c(NC(=O)CN2C(=O)NC(C)(c3ccccc3)C2=O)sc(C)c1C (centres undefined)	62*	9	18	2	13*	-1
Cc1ccc(NC(=S)N(CCCN2CCOCC2)Cc2ccco2)cc1C	2	9	-20	-1	5	-6
Cc1cc[n+](CC(=O)c2ccccc2)c2ccccc12	-1	10	-9	-3	3	2
CC(Oc1ccccc1)C(=O)N1CCN=C1SCc1ccc(F)cc1 (centres undefined)	-1	-1	x	-2	x	2
CCc1cc2c(=O)c(-c3cnn(-c4ccccc4)c3)c(C(F)(F)F)oc2c(CN(C)C)c1O	2	11	0	0	5	-5
Cc1c(CN2CCC(CO)(CC3CCCCO3)CC2)cnn1C (centres undefined)	-1	3	6	-1	1	3
CCCN1CCC(=NNc2ccc(S(=O)(=O)N(CC)CC)cc2[N+](=O)[O-])CC1	112*	11	53*	2	14	-1
O=S1(=O)Nc2c(ccc3cccnc23)-c2ccccc21	-4	13	60*	3	5	67*
Cc1nn(-c2ccccc2)c(Cl)c1CN(C(=O)CCl)c1cccc2ccccc12	-3	3	5	5	7	0
CCc1n(CC(O)COCC2CC=CCC2)c2ccccc2[n+]1C (centres undefined)	-1	35*	-2	26*	1	0
CCc1nc2c(c(=O)c3ccccc3n2C)c(=O)n1CCc1ccc(OC)cc1	6	1	12	0	6	26*
COc1ccccc1OCC(=O)/C=C1/N(C)c2ccccc2C1(C)C	1	7	-7	6	4	-4
NC(N)=NC(N)=Nc1ccc(SC(F)(F)F)cc1	1	67*	16	75*	5	35*
CCOC(=O)Nc1sc2c(c1C#N)CCCC2	x	3	-38	7	2	8
Cc1cc(=O)oc2cc(OCC(=O)NC3CCCCC3)ccc12	x	x	x	x	x	-1
CCOC(=O)c1c(C)nc2sc(C(N)=O)c(N)c2c1-c1ccc(OC)cc1	-5	-1	64*	-4	1	0
COc1ccc(-c2cc(C(=O)N/N=C(\C)c3cccnc3)c3ccccc3n2)c(OC)c1	x	x	x	x	x	1
C/C(=N/NC(=O)c1ccccn1)c1ccncc1	x	x	x	x	x	6
CCc1cc(=O)oc2cc3occ(C)c3cc12	2	0	4	0	3	6
SMILES	b-catenin transl	BaF3 tox	APP transl inh	Ba/F3 V617F tox	MT stabilizer	IEC-6 cytotox
C[N+](C)(C)CCN(Cc1ccc(Cl)cc1)c1ccccn1	x	29*	0	33*	2	4
O=C1C2CCCCN2C(=O)N1CCCCN1CCN(c2cccc(Br)c2)CC1 (centres undefined)	x	x	x	x	x	5
Cc1c2cnn(CC(=O)N3CCOCC3)c(=O)c2c(C)n1Cc1ccccc1F	x	x	x	x	x	-1
Cn1nc(C(F)(F)F)c(-c2ccc(Br)cc2)c1NC(=O)Nc1ccc(F)cc1F	2	0	x	1	x	2
COC(=O)c1ccc(Oc2cc(C)nc(SC)n2)cc1	8	5	86*	1	51*	7
COc1cc(/C=N/NC(=O)Nc2cccc3nsnc23)cc(OC)c1OC	-1	-1	-12	-3	2	0
Cc1ccc2cc(CCNS(=O)(=O)c3ccc(F)cc3)c(=O)[nH]c2c1C	-3	-3	0	-2	2	0
Cc1ccc(CC(=O)Nc2ccncc2)cc1	1	42*	11	36*	3	2
CC(NC(=O)Nc1nnc(C(F)(F)F)s1)(C(F)(F)F)C(F)(F)F	0	40*	1	37*	4	20
COc1ccc(Br)cc1C(C[N+](=O)[O-])c1c(N)n(C)c(=O)n(C)c1=O (centres undefined)	0	36*	x	66*	x	-2
Cc1ccc2c(c1)C(c1ccccc1)N(C(=O)c1ccc3c(c1)OCO3)CC(=O)N2 (centres undefined)	1	-3	x	3	x	3
O=C(Nc1ccccc1F)c1c[nH]c(=O)[nH]c1=O	3	0	x	4	x	2
Cc1ccnc(NC(=O)C2COc3ccccc3O2)c1 (centres undefined)	4	85*	-130	7	2	8
CCCC(=O)NC(c1ccc2c(c1)OCO2)c1cc(Cl)c2cccnc2c1O (centres undefined)	0	-1	75*	-5	4	-9
Cc1cccc(Cn2c(=O)n(-c3ccc(CC(=O)NCc4ccco4)cc3)c(=O)c3sccc32)c1	-1	0	-11	-1	29*	3
COc1ccc(-n2c(SC(C)C(=O)Nc3ncc(Cl)cc3Cl)nc3ccccc32)cc1 (centres undefined)	13	62*	25	69*	18*	66*
Cc1ccc2c(c1)c1c3n2CCN(C(=O)CCl)C3CCC1 (centres undefined)	x	x	x	x	x	6
COc1ccc(OC)c(Nc2nc(-c3ccncc3)nc3ccccc23)c1	x	x	x	x	x	-6
COc1ccccc1NC(=O)/C(C#N)=C/C=C/c1ccco1	61*	4	88*	0	41*	3
